Test results as given in ChEMBL document CHEMBL4811251 (Eur J Med Chem, 2021).
Activity calls are given as the source filed them. The rule behind the calls is not given here.

Experiments:
MV4-11 = assay: Antiproliferative activity against human MV4-11 cells assessed as growth inhibition after 72 hrs by resazurin assay; assay type: functional
Outline: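 MV4-11 cells kept at 37 °C with 5% CO2 in ATCC-recommended medium plus 10% FBS. In-house resazurin viability assay after 72 h exposure. GI50 reported as mean ± standard deviation from at least two replicates.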

CDK8/Cyclin C = CDK8/Cyclin C (Homo sapiens, UniProt P49336); assay: Inhibition of CDK8/Cyclin C (unknown origin) using RBER-CHKtide as substrate in presence of [33P]gammaATP incubated for 60 mins by microplate scintillation counter analysis
[1] = Volume of distribution at steady state in Sprague-Dawley rat at 5 mg/kg, iv measured upto 24 hrs by LC/MS/MS analysis; assay type: ADME, organism-based; settings: in vivo, read-out: Vdss
[2] = Volume of distribution at steady state in BALB/c mouse at 2 mg/kg, iv measured upto 24 hrs by LC/MS/MS analysis; assay type: ADME, organism-based; settings: in vivo, read-out: Vdss
[3] = Clearance in Sprague-Dawley rat at 5 mg/kg, iv measured upto 24 hrs by LC/MS/MS analysis; assay type: ADME, organism-based; settings: in vivo
[4] = Clearance in BALB/c mouse at 2 mg/kg, iv measured upto 24 hrs by LC/MS/MS analysis; assay type: ADME, organism-based; settings: in vivo
[5] = Cmax in Sprague-Dawley rat at 5 mg/kg, iv measured upto 24 hrs by LC/MS/MS analysis; assay type: ADME, organism-based; set-up: route intravenous, dose 5 mg/kg, time <=24; settings: in vivo
[6] = Cmax in Sprague-Dawley rat at 20 mg/kg, po measured upto 24 hrs by LC/MS/MS analysis; assay type: ADME, organism-based; set-up: route oral, dose 20 mg/kg, time <=24; settings: in vivo
[7] = Cmax in BALB/c mouse at 2 mg/kg, iv measured upto 24 hrs by LC/MS/MS analysis; assay type: ADME, organism-based; set-up: route intravenous, dose 2 mg/kg, time <=24; settings: in vivo
[8] = Cmax in BALB/c mouse at 10 mg/kg, po measured upto 24 hrs by LC/MS/MS analysis; assay type: ADME, organism-based; set-up: route oral, dose 10 mg/kg, time <=24; settings: in vivo
[9] = Tmax in Sprague-Dawley rat at 5 mg/kg, iv measured upto 24 hrs by LC/MS/MS analysis; assay type: ADME, organism-based; settings: in vivo
[10] = Tmax in Sprague-Dawley rat at 20 mg/kg, po measured upto 24 hrs by LC/MS/MS analysis; assay type: ADME, organism-based; settings: in vivo
[11] = Tmax in BALB/c mouse at 2 mg/kg, iv measured upto 24 hrs by LC/MS/MS analysis; assay type: ADME, organism-based; settings: in vivo
[12] = Tmax in BALB/c mouse at 10 mg/kg, po measured upto 24 hrs by LC/MS/MS analysis; assay type: ADME, organism-based; settings: in vivo
[13] = Half life in Sprague-Dawley rat at 5 mg/kg, iv measured upto 24 hrs by LC/MS/MS analysis; assay type: ADME, organism-based; settings: in vivo
[14] = Half life in Sprague-Dawley rat at 20 mg/kg, po measured upto 24 hrs by LC/MS/MS analysis; assay type: ADME, organism-based; settings: in vivo
[15] = Half life in BALB/c mouse at 2 mg/kg, iv measured upto 24 hrs by LC/MS/MS analysis; assay type: ADME, organism-based; settings: in vivo
[16] = Half life in BALB/c mouse at 10 mg/kg, po measured upto 24 hrs by LC/MS/MS analysis; assay type: ADME, organism-based; settings: in vivo
[17] = AUC in Sprague-Dawley rat at 5 mg/kg, iv measured upto 24 hrs by LC/MS/MS analysis; assay type: ADME, organism-based; set-up: route intravenous, dose 5 mg/kg, time <=24; settings: in vivo
[18] = AUC in Sprague-Dawley rat at 20 mg/kg, po measured upto 24 hrs by LC/MS/MS analysis; assay type: ADME, organism-based; set-up: route oral, dose 20 mg/kg, time <=24; settings: in vivo
[19] = AUC in BALB/c mouse at 2 mg/kg, iv measured upto 24 hrs by LC/MS/MS analysis; assay type: ADME, organism-based; set-up: route intravenous, dose 2 mg/kg, time <=24; settings: in vivo
[20] = AUC in BALB/c mouse at 10 mg/kg, po measured upto 24 hrs by LC/MS/MS analysis; assay type: ADME, organism-based; set-up: route oral, dose 10 mg/kg, time <=24; settings: in vivo
[21] = Oral bioavailability in Sprague-Dawley rat at 20 mg/kg measured upto 24 hrs by LC/MS/MS analysis; assay type: ADME, organism-based; settings: in vivo
[22] = Oral bioavailability in BALB/c mouse at 10 mg/kg measured upto 24 hrs by LC/MS/MS analysis; assay type: ADME, organism-based; settings: in vivo
[23] = target: Glycogen synthase kinase-3 alpha (Homo sapiens) (UniProt P49840); assay: Inhibition of GSK3alpha (unknown origin) assessed as residual activity at 1 uM relative to control
[24] = target: Glycogen synthase kinase-3 beta (Homo sapiens) (UniProt P49841); assay: Inhibition of GSK3beta (unknown origin) assessed as residual activity at 1 uM relative to control
[25] = target: Cyclin-dependent kinase 1/cyclin B1 (Homo sapiens) (UniProt P06493+P14635); assay: Inhibition of CDK1/Cyclin B (unknown origin) assessed as residual activity at 1 uM relative to control; assay type: protein-complex assay
[26] = target: CDK9/cyclin T1 (Homo sapiens) (UniProt O60563+P50750); assay: Inhibition of CDK9/Cyclin T1 (unknown origin) assessed as residual activity at 1 uM relative to control; assay type: protein-complex assay
[27] = target: Protein kinase C theta (Homo sapiens) (UniProt Q04759); assay: Inhibition of PKC theta (unknown origin) assessed as residual activity at 1 uM relative to control
Sequence of Protein kinase C theta (Homo sapiens) (Q04759 whole entry, looked up): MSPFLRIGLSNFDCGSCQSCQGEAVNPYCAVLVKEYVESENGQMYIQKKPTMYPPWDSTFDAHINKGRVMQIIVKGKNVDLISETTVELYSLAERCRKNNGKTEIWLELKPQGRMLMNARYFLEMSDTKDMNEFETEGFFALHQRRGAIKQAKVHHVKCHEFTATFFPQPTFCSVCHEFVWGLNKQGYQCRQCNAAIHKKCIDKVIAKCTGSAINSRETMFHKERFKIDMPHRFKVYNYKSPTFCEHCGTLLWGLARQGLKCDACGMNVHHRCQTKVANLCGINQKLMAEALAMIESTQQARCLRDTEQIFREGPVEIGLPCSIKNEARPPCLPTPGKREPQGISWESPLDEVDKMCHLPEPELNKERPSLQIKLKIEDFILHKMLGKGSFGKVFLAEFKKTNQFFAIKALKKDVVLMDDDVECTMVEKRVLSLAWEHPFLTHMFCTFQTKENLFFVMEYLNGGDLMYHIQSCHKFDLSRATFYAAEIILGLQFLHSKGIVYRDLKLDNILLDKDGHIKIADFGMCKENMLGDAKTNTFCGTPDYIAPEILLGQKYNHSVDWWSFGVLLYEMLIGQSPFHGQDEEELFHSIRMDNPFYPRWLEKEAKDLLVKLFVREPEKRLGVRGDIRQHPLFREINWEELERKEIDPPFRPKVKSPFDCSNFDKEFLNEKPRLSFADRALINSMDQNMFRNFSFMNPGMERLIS

Sequence of CDK8/Cyclin C (P49336 whole entry): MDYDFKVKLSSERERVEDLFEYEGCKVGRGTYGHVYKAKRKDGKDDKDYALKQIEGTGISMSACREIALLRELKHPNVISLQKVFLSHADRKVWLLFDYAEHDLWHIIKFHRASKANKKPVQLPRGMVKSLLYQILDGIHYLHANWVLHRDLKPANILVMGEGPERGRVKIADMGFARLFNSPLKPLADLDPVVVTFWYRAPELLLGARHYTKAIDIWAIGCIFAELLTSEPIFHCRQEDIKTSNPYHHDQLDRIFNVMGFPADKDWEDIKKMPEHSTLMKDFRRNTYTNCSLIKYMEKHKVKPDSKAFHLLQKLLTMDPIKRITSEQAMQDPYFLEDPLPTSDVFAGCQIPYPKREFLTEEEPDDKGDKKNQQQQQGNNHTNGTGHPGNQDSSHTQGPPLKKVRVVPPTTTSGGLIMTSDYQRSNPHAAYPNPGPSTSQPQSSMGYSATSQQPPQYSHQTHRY
Sequence of CDK8/Cyclin C (P24863 whole entry, further chain): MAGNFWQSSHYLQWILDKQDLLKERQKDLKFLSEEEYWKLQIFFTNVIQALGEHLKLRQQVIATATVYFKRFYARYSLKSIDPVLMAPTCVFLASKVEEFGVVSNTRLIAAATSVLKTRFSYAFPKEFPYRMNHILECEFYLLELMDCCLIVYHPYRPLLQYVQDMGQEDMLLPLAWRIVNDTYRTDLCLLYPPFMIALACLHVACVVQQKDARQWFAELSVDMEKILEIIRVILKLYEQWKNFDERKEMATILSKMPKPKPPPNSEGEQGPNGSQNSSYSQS
Sequence of Cyclin-dependent kinase 1/cyclin B1 (Homo sapiens) (P06493 whole entry, looked up): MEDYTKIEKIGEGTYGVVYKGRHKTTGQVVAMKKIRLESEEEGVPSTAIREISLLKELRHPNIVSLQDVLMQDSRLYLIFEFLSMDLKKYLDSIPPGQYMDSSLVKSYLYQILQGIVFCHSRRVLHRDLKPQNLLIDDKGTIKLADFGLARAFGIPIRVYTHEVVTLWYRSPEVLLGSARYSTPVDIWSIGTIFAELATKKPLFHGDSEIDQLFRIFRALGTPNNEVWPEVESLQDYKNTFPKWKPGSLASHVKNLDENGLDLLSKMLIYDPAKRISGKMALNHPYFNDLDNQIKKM
Sequence of Cyclin-dependent kinase 1/cyclin B1 (Homo sapiens) (P14635 whole entry, looked up): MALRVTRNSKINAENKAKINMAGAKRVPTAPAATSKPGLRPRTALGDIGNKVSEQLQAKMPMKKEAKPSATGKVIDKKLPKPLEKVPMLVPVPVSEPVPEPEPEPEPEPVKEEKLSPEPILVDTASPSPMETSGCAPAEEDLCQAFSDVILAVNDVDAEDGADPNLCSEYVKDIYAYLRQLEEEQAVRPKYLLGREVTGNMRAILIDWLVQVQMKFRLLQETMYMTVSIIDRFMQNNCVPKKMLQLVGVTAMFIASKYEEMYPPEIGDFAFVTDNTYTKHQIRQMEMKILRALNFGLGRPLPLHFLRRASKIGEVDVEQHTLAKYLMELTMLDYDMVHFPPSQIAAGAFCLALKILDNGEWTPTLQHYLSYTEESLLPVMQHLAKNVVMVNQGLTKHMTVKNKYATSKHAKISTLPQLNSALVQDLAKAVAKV
Sequence of Glycogen synthase kinase-3 beta (Homo sapiens) (P49841 whole entry, looked up): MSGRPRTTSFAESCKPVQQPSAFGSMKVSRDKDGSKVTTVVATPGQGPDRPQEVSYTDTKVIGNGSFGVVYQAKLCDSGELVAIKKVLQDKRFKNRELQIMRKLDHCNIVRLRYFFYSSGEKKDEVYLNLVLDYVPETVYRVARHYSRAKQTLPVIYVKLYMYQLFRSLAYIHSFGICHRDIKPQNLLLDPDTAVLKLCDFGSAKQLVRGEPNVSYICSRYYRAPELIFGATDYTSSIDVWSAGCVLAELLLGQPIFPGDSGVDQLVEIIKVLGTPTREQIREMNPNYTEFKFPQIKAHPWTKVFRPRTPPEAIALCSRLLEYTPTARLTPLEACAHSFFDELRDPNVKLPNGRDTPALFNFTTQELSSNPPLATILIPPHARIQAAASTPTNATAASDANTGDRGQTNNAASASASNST
Sequence of Glycogen synthase kinase-3 alpha (Homo sapiens) (P49840 2-483 limits assumed): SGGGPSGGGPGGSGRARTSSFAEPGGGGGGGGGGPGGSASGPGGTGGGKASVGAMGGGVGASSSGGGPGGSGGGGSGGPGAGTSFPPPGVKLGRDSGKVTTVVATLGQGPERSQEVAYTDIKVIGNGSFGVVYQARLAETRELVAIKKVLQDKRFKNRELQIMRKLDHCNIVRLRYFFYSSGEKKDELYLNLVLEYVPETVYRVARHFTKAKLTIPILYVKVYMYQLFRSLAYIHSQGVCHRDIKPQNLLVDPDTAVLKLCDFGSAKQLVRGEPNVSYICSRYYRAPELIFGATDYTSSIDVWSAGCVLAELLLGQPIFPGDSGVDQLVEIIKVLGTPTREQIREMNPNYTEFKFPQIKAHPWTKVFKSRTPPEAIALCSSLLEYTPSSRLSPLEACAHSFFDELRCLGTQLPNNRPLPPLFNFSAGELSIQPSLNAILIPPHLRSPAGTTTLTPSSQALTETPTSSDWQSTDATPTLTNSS

## Cn1ncc2cc(-c3cnc(N)c(Cl)c3N3CCC4(CCNC4=O)CC3)ccc21
MV4-11
  GI50: 50 nM

## Cn1cccc1-c1cncc(Cl)c1N1CCC2(CCNC2=O)CC1
MV4-11
  GI50: 900 nM
CDK8/Cyclin C
  Ki: 30 nM

## O=C1NCCC12CCN(c1c(Cl)cncc1-c1ccc(CN3CCCC3)s1)CC2
MV4-11
  GI50: 3370 nM
CDK8/Cyclin C
  Ki: 132 nM

## O=Cc1ccc(-c2cncc(Cl)c2N2CCC3(CCNC3=O)CC2)o1
MV4-11
  GI50: 5190 nM
CDK8/Cyclin C
  Ki: 82 nM

## O=Cc1cc(-c2cncc(Cl)c2N2CCC3(CCNC3=O)CC2)co1
MV4-11
  GI50: 5150 nM
CDK8/Cyclin C
  Ki: 185 nM

## O=C1NCCC12CCN(c1c(Cl)cncc1-c1ccco1)CC2
MV4-11
  GI50: 940 nM
CDK8/Cyclin C
  Ki: 26 nM

## O=C1NCCC12CCN(c1c(Cl)cncc1-c1ccc(CN3CCCCC3)s1)CC2
MV4-11
  GI50: 4010 nM
CDK8/Cyclin C
  Ki: 106 nM

## O=Cc1ccc(-c2cncc(Cl)c2N2CCC3(CCNC3=O)CC2)s1
MV4-11
  GI50: 750 nM
CDK8/Cyclin C
  Ki: 67 nM

## Cc1cc(-c2cncc(Cl)c2N2CCC3(CCNC3=O)CC2)sc1C=O
MV4-11
  GI50: 2530 nM
CDK8/Cyclin C
  Ki: 119 nM

## Cc1ccsc1-c1cncc(Cl)c1N1CCC2(CCNC2=O)CC1
MV4-11
  GI50: 910 nM
CDK8/Cyclin C
  Ki: 8 nM

## O=Cc1sccc1-c1cncc(Cl)c1N1CCC2(CCNC2=O)CC1
MV4-11
  GI50: 28700 nM
CDK8/Cyclin C
  Ki: 1750 nM

## O=Cc1cc(-c2cncc(Cl)c2N2CCC3(CCNC3=O)CC2)cs1
MV4-11
  GI50: 730 nM
CDK8/Cyclin C
  Ki: 52 nM

## Nc1ncc(-c2cc3ccccc3s2)c(N2CCC3(CCNC3=O)CC2)c1Cl
MV4-11
  GI50: 160 nM
[1]
  Vd: 1.32 L/kg
[2]
  Vd: 1.6 L/kg
[3]
  clearance: 13.2 mL/min/kg
[4]
  clearance: 33.3 mL/min/kg
[5]
  Cmax: 11.1 µM
[6]
  Cmax: 1.35 µM
[7]
  Cmax: 4.96 µM
[8]
  Cmax: 1.68 µM
[9]
  Tmax: 9 min
[10]
  Tmax: 5 h
[11]
  Tmax: 3 min
[12]
  Tmax: 0.18 h
[13]
  half-life: 4.41 h
[14]
  half-life: 10.1 h
[15]
  half-life: 0.88 h
[16]
  half-life: 1.67 h
[17]
  AUC at 24 h: 18.4 µM·h
[18]
  AUC at 24 h: 19.5 µM·h
[19]
  AUC at 24 h: 2.4 µM·h
[20]
  AUC at 24 h: 3.4 µM·h
[21]
  bioavailability: 26%
[22]
  bioavailability: 28%
CDK8/Cyclin C
  Ki: 7 nM

## O=C1NCCC12CCN(c1c(Cl)cncc1-c1ccoc1)CC2
MV4-11
  GI50: 750 nM
CDK8/Cyclin C
  Ki: 42 nM

## O=C1NCCC12CCN(c1c(Cl)cncc1-c1cc[nH]c1)CC2
MV4-11
  GI50: 1050 nM
CDK8/Cyclin C
  Ki: 14 nM

## O=C1NCCC12CCN(c1c(Cl)cncc1-c1cnn(C(F)F)c1)CC2
MV4-11
  GI50: 6140 nM
CDK8/Cyclin C
  Ki: 93 nM

## O=C1NCCC12CCN(c1c(Cl)cncc1-c1ccsc1)CC2
MV4-11
  GI50: 190 nM
CDK8/Cyclin C
  Ki: 18 nM

## CCOCOCc1ccc(-c2cncc(Cl)c2N2CCC3(CCNC3=O)CC2)o1
MV4-11
  GI50: 2970 nM
CDK8/Cyclin C
  Ki: 36 nM

## Cc1ccc(-c2cncc(Cl)c2N2CCC3(CCNC3=O)CC2)o1
MV4-11
  GI50: 4950 nM
CDK8/Cyclin C
  Ki: 22 nM

## O=C1NCCC12CCN(c1c(Cl)cncc1-c1ccc(Cl)s1)CC2
MV4-11
  GI50: 560 nM
CDK8/Cyclin C
  Ki: 14 nM

## O=C1NCCC12CCN(c1c(Cl)cncc1-c1cn[nH]c1)CC2
MV4-11
  GI50: 8520 nM
CDK8/Cyclin C
  Ki: 254 nM

## O=C1NCCC12CCN(c1c(Cl)cncc1-c1ccc(-c3ccccc3)s1)CC2
MV4-11
  GI50: 960 nM
[23]
  Activity: 62%
[24]
  Activity: 74%
[25]
  Activity: inactive
[26]
  Activity: inactive
[27]
  Activity: inactive
CDK8/Cyclin C
  Ki: 5 nM

## O=C1NCCC12CCN(c1c(Cl)cncc1-c1cccs1)CC2
MV4-11
  GI50: 480 nM
CDK8/Cyclin C
  Ki: 10 nM

## O=Cc1cscc1-c1cncc(Cl)c1N1CCC2(CCNC2=O)CC1
MV4-11
  GI50: 27100 nM
CDK8/Cyclin C
  Ki: 845 nM

## CC(=O)c1ccc(-c2cncc(Cl)c2N2CCC3(CCNC3=O)CC2)s1
MV4-11
  GI50: 1440 nM
CDK8/Cyclin C
  Ki: 66 nM

## CC(=O)c1sccc1-c1cncc(Cl)c1N1CCC2(CCNC2=O)CC1
MV4-11
  GI50: > 100000 nM
CDK8/Cyclin C
  Ki: 4660 nM

## CC(C)(C)OC(=O)N1CCN(Cc2ccc(-c3cncc(Cl)c3N3CCC4(CCNC4=O)CC3)s2)CC1
MV4-11
  GI50: 5150 nM
CDK8/Cyclin C
  Ki: 46 nM

## Cc1ccc(-c2cncc(Cl)c2N2CCC3(CCNC3=O)CC2)s1
MV4-11
  GI50: 650 nM
CDK8/Cyclin C
  Ki: 10 nM

## O=C1NCCC12CCN(c1c(Cl)cncc1-c1ccc(CN3CCOCC3)s1)CC2
MV4-11
  GI50: 2960 nM
CDK8/Cyclin C
  Ki: 32 nM

## Cn1cc(-c2cncc(Cl)c2N2CCC3(CCNC3=O)CC2)cn1
MV4-11
  GI50: 5530 nM
CDK8/Cyclin C
  Ki: 230 nM

## Cc1csc(-c2cncc(Cl)c2N2CCC3(CCNC3=O)CC2)c1
MV4-11
  GI50: 650 nM
CDK8/Cyclin C
  Ki: 10 nM
